Results reported in publication PMC2755653 (Journal of pharmaceutical sciences, 2009).

Tests used:
MDCKII-WT cells = assay: Cellular accumulation of radiolabeled drug in MDCKII-WT cell monolayers; assay type: cell-based, canine; settings: for increase in cellular accumulation compared to control: 0.03% w/w Pluronic P85 (CMC)
P-gp = P-gp (Homo sapiens, UniProt P08183); assay: Cellular accumulation of radiolabeled drug in MDCKII-MDR1 cell monolayers; assay type: cell-based; settings: for change in cellular accumulation at Pluronic P85 concentrations above the CMC / change in cellular accumulation with Pluronic P85 up to the CMC / cellular accumulation at 0.5% w/w P85 versus control without P85 / increase in cellular accumulation compared to control: MDR1 cells; for (WT/MDR1) accumulation ratio: nelfinavir
[1] = Cell-free equilibrium dialysis with Pluronic P85; assay type: physicochemical; settings: for time to equilibrium: equilibrium dialysis, MWCO 50,000 membrane, 37°C
Procedure, shortened: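 Two-chamber dialysis across a 50,000 Da MWCO membrane at 37°C, stirred, in pH 7.4 HEPES/bicarbonate buffer. Radiolabeled test compound was in the donor and buffer in the receiver. Below CMC, P85 was on both sides. For micellar levels, the receiver held 0.025% w/w and the donor target plus 0.005% w/w. Free fraction was receiver/donor concentration; a transfer-rate model was fitted.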

[2] = cited from earlier work
[3] = at the CMC of Pluronic P85 (0.03% w/w; printed 0.035% w/w for nelfinavir)

Sequence of P-gp (P08183 whole entry): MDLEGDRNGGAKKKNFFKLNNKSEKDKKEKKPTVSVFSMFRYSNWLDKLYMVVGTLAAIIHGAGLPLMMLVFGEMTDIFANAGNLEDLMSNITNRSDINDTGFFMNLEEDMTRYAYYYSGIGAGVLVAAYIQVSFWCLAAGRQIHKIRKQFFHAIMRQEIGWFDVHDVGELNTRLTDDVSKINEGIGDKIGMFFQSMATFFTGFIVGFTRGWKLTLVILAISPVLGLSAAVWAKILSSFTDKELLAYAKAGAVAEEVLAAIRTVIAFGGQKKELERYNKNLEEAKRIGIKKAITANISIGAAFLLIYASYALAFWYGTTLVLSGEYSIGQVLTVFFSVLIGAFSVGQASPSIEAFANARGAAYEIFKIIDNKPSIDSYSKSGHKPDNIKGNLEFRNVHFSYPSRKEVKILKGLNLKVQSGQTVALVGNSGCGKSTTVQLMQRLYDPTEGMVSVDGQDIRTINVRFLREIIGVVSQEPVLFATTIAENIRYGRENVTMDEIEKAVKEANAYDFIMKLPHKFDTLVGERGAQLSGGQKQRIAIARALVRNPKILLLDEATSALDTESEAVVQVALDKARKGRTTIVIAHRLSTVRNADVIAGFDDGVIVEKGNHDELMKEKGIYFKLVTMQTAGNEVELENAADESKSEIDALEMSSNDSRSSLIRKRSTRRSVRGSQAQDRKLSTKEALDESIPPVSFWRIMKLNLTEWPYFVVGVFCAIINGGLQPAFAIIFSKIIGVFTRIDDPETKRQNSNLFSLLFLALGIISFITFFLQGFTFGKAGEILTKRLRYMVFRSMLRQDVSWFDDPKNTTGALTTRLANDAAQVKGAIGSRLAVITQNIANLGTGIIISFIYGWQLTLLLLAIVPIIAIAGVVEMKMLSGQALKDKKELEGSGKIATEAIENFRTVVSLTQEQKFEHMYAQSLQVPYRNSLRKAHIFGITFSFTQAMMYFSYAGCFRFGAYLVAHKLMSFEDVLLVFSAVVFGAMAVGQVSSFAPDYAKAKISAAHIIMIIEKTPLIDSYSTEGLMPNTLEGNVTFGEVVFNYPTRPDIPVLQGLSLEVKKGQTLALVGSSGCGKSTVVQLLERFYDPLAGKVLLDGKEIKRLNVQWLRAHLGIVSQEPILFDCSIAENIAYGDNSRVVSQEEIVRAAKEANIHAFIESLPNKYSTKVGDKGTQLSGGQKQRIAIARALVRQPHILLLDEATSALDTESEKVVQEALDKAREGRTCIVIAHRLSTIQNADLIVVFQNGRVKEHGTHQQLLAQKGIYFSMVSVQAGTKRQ

| Structure (SMILES) | change in cellular accumulation at Pluronic P85 concentrations above the CMC (P-gp) | change in cellular accumulation with Pluronic P85 up to the CMC (P-gp) | change in cellular accumulation at Pluronic P85 concentrations above the CMC (MDCKII-WT cells) | change in cellular accumulation with Pluronic P85 up to the CMC (MDCKII-WT cells) | equilibrium free fraction ([1]; 0.5% w/w Pluronic P85) | equilibrium free fraction ([1]; absence of Pluronic P85) | equilibrium free fraction [1, 3] | time to equilibrium [1] | equilibrium free fraction ([1]; 0.1% w/w Pluronic P85) | cellular accumulation at 0.5% w/w P85 versus control without P85 (P-gp) | cellular accumulation at 0.5% w/w P85 versus control without P85 (MDCKII-WT cells) | increase in cellular accumulation compared to control (MDCKII-WT cells) | drug free ([1]; 0.5% w/w Pluronic P85) | further results |
| --- | --- | --- | --- | --- | --- | --- | --- | --- | --- | --- | --- | --- | --- | --- |
| COc1cc2c(cc1OC)CN(CCc1ccc(NC(=O)c3cccc4c(=O)c5cccc(OC)c5[nH]c34)cc1)CC2 [GF120918] | – | – | – | – | – | – | – | – | – | – | – | – | – | increase in nelfinavir accumulation compared to control (MDCKII-WT cells; highest concentration of GF120918 used): 5 fold; Emax (maximal effect on nelfinavir accumulation) (MDCKII-WT cells; sigmoid Emax model, mean ± SE): 4.76 ± 0.2 DPM normalized to stock / mg protein |
| Nc1nc(NC2CC2)c2ncn([C@H]3C=C[C@@H](CO)C3)c2n1 [abacavir] | significant decline | significant increase | significant decline | no significant increase | 0.871 ± 0.095 | 1.057 ± 0.212 | 0.984 ± 0.083 | ~ 20 hrs | – | – | – | – | – | drug associated with the micelles ([1]; 0.5% w/w Pluronic P85): roughly 10% |
| OC[C@@H](O)[C@@H](O)[C@H](O)[C@H](O)CO [mannitol] | no effect | – | no effect | – | – | 0.994 ± 0.06 | – | ~ 15 hrs | 0.968 ± 0.04 | – | – | – | – | – |
| Cc1c(O)cccc1C(=O)N[C@@H](CSc1ccccc1)[C@H](O)CN1C[C@H]2CCCC[C@H]2C[C@H]1C(=O)NC(C)(C)C [nelfinavir] | decreased significantly | increased significantly | decreased significantly | no statistically significant enhancement | – | 0.953 ± 0.109 | 0.941 ± 0.045 | ~ 50 hrs | 0.194 ± 0.02 | not statistically different | significantly lower than WT control | 1.3 fold | 5% | increase in cellular accumulation compared to control (P-gp; 0.03% w/w Pluronic P85): 6 fold; (WT/MDR1) accumulation ratio (P-gp; 0.03% w/w P85): 1.4; (WT/MDR1) accumulation ratio (P-gp; 0.5% w/w P85 (highest dose)): 1.23; (WT/MDR1) accumulation ratio (P-gp; absence of P85, 3 h accumulation): 6; drug free ([1]; 0.1% w/w Pluronic P85): 20% |
| CC(C)(C)NC(=O)[C@@H]1C[C@@H]2CCCC[C@@H]2CN1C[C@@H](O)[C@H](Cc1ccccc1)NC(=O)[C@H](CC(N)=O)NC(=O)c1ccc2ccccc2n1 [saquinavir] | decline in accumulation | significant increase in accumulation | decline in accumulation | significant increase in accumulation | 0.068 ± 0.007 | 0.827 ± 0.114 | 0.744 ± 0.031 | – | – | not significantly different | not significantly different | – | 7% | – |
| CC[C@]1(O)C[C@@H]2CN(CCc3c([nH]c4ccccc34)[C@@](C(=O)OC)(c3cc4c(cc3OC)N(C)[C@H]3[C@@](O)(C(=O)OC)[C@H](OC(C)=O)[C@]5(CC)C=CCN6CC[C@]43[C@@H]65)C2)C1 [vinblastine] | significant only at 0.5% w/w | – | significant only at 0.5% w/w | – | – | – | – | – | – | – | – | 3 fold | – | increase in cellular accumulation compared to control (P-gp; 0.05% w/w Pluronic P85 (maximum)): 21 fold; increase in cellular accumulation compared to control (P-gp; 0.5% w/w Pluronic P85): 10 fold; log P [2]: 1.89 |
